# Measurements from publication PMC5632530 (Cell, 2017).
# Assays:
# PTGR2 [1] = target: T1, PTGR2 (Homo sapiens, UniProt Q8N8N7); assay type: binding
# How it was run: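 HEK293T cells were transiently transfected with C-terminally FLAG-tagged human PTGR2 (pRK5, PEI). Cells at ~90% confluence were washed and treated in serum-free medium with probe plus competitor or DMSO for 30 min at 37°C, then irradiated at 365 nm for 10 min. Lysates (1 mg/mL) were clicked to TAMRA azide (25 μM) and fluorescence was read on gel. Curves: mean ± SD (n = 3 or 4), four-parameter fit.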
# PTGR2 [2] = target: T1, PTGR2; assay type: cell-based; settings: cells recombinantly expressing PTGR2
# How it was run: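 HEK293T cells were co-transfected (PEI) with a UAS-luciferase reporter, GAL4-DBD or GAL4-DBD::PPARγ-LBD, and full-length PTGR2 as indicated. After 24 hr they were treated with DMSO, 15-keto-PGE2 (20 μM), test compounds, or rosiglitazone (2 μM) control. After 16 hr cells were lysed and luciferase activity was measured.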
# PTGR2 [3] = target: T1, PTGR2; assay: cell-based
# endogenous PTGR2 = endogenous PTGR2 (Homo sapiens, UniProt Q8N8N7); assay type: binding
# How it was run: (§1)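 SILAC-labeled HEK293T cells were used: heavy cells received FFF probe plus competitor and light cells received probe plus DMSO, in serum-free medium for 30 min at 37°C, followed by 365 nm UV for 10 min. Lysates (1.5 mg/mL) were mixed 1:1, clicked to biotin-azide, streptavidin-enriched, trypsin-digested and analysed by LC-MS. Ratios were averaged from ≥2 biological replicates.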
# PTGR2 [4] = target: T1, PTGR2; assay: In vitro LCMS-based activity assay for PTGR2; assay type: biochemical
# PPARγ = target: T2, PPARγ (Homo sapiens, UniProt P37231); assay: PPARγ luciferase reporter assay, direct modulation of PPARγ; assay type: cell-based
# T2 sequence (P37231 238-503 limits assumed): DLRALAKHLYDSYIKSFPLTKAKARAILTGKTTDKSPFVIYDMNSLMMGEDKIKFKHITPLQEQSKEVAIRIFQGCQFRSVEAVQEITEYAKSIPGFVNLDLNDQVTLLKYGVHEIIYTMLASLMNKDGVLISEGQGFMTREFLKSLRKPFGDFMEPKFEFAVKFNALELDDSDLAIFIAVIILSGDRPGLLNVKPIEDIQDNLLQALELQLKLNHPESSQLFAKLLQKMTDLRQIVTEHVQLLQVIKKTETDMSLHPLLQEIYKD
# ZADH2 = target: T3, ZADH2 (Homo sapiens, UniProt Q8N4Q0); assay: MS-based competitive profiling with FFF 8: cross-reactivity with ZADH2; assay type: binding; settings: competition of FFF 8 labeling
# T3 sequence (Q8N4Q0 1-377): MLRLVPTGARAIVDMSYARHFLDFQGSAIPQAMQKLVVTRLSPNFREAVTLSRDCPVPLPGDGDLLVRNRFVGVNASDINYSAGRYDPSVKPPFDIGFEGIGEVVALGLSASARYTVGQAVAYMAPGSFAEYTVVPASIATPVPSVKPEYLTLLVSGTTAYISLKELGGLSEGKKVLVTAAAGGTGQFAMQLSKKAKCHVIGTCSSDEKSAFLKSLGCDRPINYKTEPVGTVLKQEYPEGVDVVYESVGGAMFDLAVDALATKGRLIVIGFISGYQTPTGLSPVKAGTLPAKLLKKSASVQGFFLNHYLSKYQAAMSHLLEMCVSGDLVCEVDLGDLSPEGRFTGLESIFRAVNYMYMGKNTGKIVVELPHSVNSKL
# How it was run: as §1
# non-adipocyte cell lines = assay: Lipid accumulation in non-adipocyte cell lines; assay type: cell-based
# PGRMC2 = target: T4, PGRMC2 (Mus musculus, UniProt Q80UU9); assay: Quantitative proteomic; assay type: binding
# T4 sequence (Q80UU9 1-217): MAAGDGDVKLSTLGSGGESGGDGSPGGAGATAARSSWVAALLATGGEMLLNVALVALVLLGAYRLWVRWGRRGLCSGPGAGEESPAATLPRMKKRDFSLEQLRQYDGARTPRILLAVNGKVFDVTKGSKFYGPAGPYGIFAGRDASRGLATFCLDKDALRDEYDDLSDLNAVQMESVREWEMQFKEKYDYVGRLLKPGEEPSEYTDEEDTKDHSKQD
# PGRMC1 = PGRMC1 (Mus musculus, UniProt O55022); assay: Quantitative proteomic; assay type: binding; settings: 10 μM
# human PGRMC2 [5] = target: T5, human PGRMC2 (Homo sapiens, UniProt O15173); assay type: binding; settings: HEK293T cells
# T5 sequence (O15173 1-223): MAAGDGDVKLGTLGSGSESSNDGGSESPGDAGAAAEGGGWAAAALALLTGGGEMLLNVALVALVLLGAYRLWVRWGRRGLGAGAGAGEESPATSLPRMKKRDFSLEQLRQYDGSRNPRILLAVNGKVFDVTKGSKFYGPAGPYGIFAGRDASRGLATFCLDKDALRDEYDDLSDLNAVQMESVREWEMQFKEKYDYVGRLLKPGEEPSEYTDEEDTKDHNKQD
# How it was run: (§2)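 HEK293T cells were transfected with human PGRMC2 and lysed 48 hr later. Lysates (1 mg/mL) were incubated with probe and competitor or DMSO for 30 min at room temperature, UV-irradiated, clicked to TAMRA azide, and analysed by in-gel fluorescence. Blockade curves: mean ± SD (n = 3 or 4), four-parameter non-linear fit.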
# [6] = tested on: 3T3-L1 mouse preadipocytes; assay: Adipocyte phenotypic screen: lipid accumulation by Nile Red; assay type: cell-based; settings: for adipogenic activity in adipogenesis-related assays, in words: compounds 10 μM, 3T3-L1; for effect of co-treatment on the pro-adipogenic effects of 25: 10 μM with 25 (10 μM), Nile Red staining or adipogenic gene expression
# How it was run: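 3T3-L1 preadipocytes were induced two days post-confluence with dexamethasone (1 μM), IBMX (0.5 mM) and insulin (1 μg/ml), plus DMSO (0.1%), test compound (10 μM), test compound with probe, or rosiglitazone (2 μM). They were stained with Nile Red and Hoechst at day 7 of differentiation, imaged, and harvested for RNA. Mean ± SD, n = 3.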
# cathepsin B (CTSB) = cathepsin B (CTSB) (Homo sapiens, UniProt P07858); assay: Competition of FFF 9 labeling of the active-site proximal peptide of CTSB; assay type: binding
# How it was run: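 Cells were treated with probe (200–250 μM) with or without competitor in serum-free DMEM, UV-crosslinked, and lysed. Probe-labeled proteins were clicked to light or heavy biotin-TEV-azide (100 μM final) with CuSO4, TBTA and TCEP. Samples were combined, streptavidin-enriched, trypsin-digested on bead and released by TEV cleavage (50 mM Tris pH 8, 0.5 mM EDTA, 1 mM DTT). Probe-modified peptides were quantified by LC-MS.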
# human PGRMC2 [7] = target: T5, human PGRMC2; assay: In vitro gel-based competition of FFF probe 25 labeling of PGRMC2; assay type: binding
# How it was run: as §2
# T1 sequence (Q8N8N7 whole entry): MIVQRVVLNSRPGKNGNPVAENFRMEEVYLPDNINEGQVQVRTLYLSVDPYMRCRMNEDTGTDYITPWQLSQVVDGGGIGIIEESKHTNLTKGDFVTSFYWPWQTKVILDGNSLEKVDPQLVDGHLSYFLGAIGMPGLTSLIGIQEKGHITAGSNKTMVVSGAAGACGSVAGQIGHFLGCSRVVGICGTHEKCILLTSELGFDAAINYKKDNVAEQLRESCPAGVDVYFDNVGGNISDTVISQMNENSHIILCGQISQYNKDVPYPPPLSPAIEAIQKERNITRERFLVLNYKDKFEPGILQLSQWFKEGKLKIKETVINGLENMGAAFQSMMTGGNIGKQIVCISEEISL
# Chain of endogenous PTGR2 (Q8N8N7 whole entry): as above
# Chain of PGRMC1 (O55022 whole entry): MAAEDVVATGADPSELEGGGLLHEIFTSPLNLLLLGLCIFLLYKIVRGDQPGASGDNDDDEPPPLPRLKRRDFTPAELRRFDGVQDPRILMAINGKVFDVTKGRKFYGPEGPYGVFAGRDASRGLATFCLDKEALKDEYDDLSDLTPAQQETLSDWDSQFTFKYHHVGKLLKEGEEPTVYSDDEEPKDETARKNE
smiles,measurement,setting,value
"COc1ccccc1N1CCN(C(=O)Cc2ccccc2)CC1 [Compound 22, 1-(4-(2-Methoxyphenyl)piperazin-1-yl)-2-phenylethan-1-one]","increase in potency relative to 20, competition of 8-labeling",PTGR2 [1],> 20 fold
same,rescue of 15-keto-PGE2-dependent PPARγ transcriptional activity,PTGR2 [2],concentration-dependent rescue
same,IC50,PTGR2 [3],~700 nM
same,inhibition of FFF 8 labeling of endogenous PTGR2,"endogenous PTGR2; 5 μM, HEK293T cells",complete inhibition
same,"proteome-wide selectivity in blocking FFF 8 labeling, in words",endogenous PTGR2; HEK293T cells,excellent selectivity
same,inhibition at 0.5 µM,endogenous PTGR2; read-out: inhibition of FFF 8 labeling of endogenous PTGR2,~80%
same,"increase in potency relative to 20, 15-keto-PGE2 reductase activity",PTGR2 [4],> 20 fold
same,direct modulation of PPARγ,PPARγ,neither 22 nor 23 directly modulated PPARγ
same,"cross-reactivity with ZADH2, sequence-related homolog of PTGR2",ZADH2,did not cross-react
"COc1ccccc1C1CCN(S(=O)(=O)Cc2ccccc2)CC1 [Compound 23, 1-(Benzylsulfonyl)-4-(2-methoxyphenyl)piperidine]",direct modulation of PPARγ,PPARγ,neither 22 nor 23 directly modulated PPARγ
"C#CCCC1(CCC(=O)N[C@@H](CC(C)C)C(=O)Nc2ccc3ccccc3c2)N=N1 [Compound 25, (S)-2-(3-(3-(but-3-yn-1-yl)-3H-diazirin-3-yl)propanamido)-4-methyl-N-(naphthalen-2-yl)pentanamide]",lipid accumulation in non-adipocyte cell lines,non-adipocyte cell lines,did not induce lipid accumulation
same,preferential enrichment of PGRMC2 by 25 over 26 (SILAC ratio),"PGRMC2; 10 μM each, 30 min",> 3 fold
same,enrichment of PGRMC1 by 25 over 26,PGRMC1,not preferentially enriched
same,labeling of recombinant human PGRMC2 by FFF probe,human PGRMC2 [5],strongly labeled
same,"lipid accumulation, in words",[6]; Nile Red,one of the highest levels of lipid accumulation
"C#CCCC1(CCC(=O)N[C@@H](C)C(=O)Nc2cc(OC)c3ccccc3c2)N=N1 [Compound 26, (S)-3-(3-(but-3-yn-1-yl)-3H-diazirin-3-yl)-N-(1-((4-methoxynaphthalen-2-yl)amino)-1-oxopropan-2-yl)propanamide]","adipogenic activity in adipogenesis-related assays, in words",[6],much less adipogenic activity
"CCCC(=O)N[C@@H](CC(C)C)C(=O)Nc1ccc2ccccc2c1 [Compound 27, (S)-2-butyramido-4-methyl-N-(naphthalen-2-yl)pentanamide]",competition of 25 (10 μM) enrichment of PGRMC2 (SILAC ratio),PGRMC2; 10× competitor,> 3 fold
same,blockade of 25 labeling of recombinant human PGRMC2 by competitor,human PGRMC2 [5],blocked in a concentration-dependent manner
same,"adipogenic activity in adipogenesis-related assays, in words",[6],active
"CCCC(=O)N[C@@H](C)C(=O)Nc1cc(OC)c2ccccc2c1 [Compound 28, (S)-N-(1-((4-methoxynaphthalen-2-yl)amino)-1-oxopropan-2-yl)butyramide]","adipogenic activity in adipogenesis-related assays, in words",[6],largely inactive
"CCCC(=O)N[C@@H](CC(C)C)C(=O)N[C@H]1CCCc2ccccc21 [Compound 29, (S)-2-butyramido-4-methyl-N-((S)-1,2,3,4-tetrahydronaphthalen-1-yl)pentanamide]","adipogenic activity in adipogenesis-related assays, in words",[6],inactive controls
"CCCC(=O)N[C@@H](CC(C)C)C(=O)NCCc1ccc2c(c1)OCO2 [Compound 30, (S)-N-(2-(benzo[d][1,3]dioxol-5-yl)ethyl)-2-butyramido-4-methylpentanamide]","adipogenic activity in adipogenesis-related assays, in words",[6],inactive controls
"CC(C)(C)OC(=O)CN(Cc1ccc(Cl)cc1)Cc1ccc([N+](=O)[O-])s1 [GSK4112, reference compound]",effect of co-treatment on the pro-adipogenic effects of 25,[6],had no effect
"CCOC(=O)C1Cc2ccccc2CN1C(=O)c1ccc(SC)s1 (centres unmarked) [SR8278, reference compound]",effect of co-treatment on the pro-adipogenic effects of 25,[6],blocked
CC(NC(=O)[C@H](Cc1ccccc1)NC(=O)OCc1ccccc1)C(=O)CF (some centres unmarked) [Z-FA-FMK],blockade of probe 9 interaction with CTSB peptide (aa 315–332),cathepsin B (CTSB),blocked
C=CC1=C(C)c2cc3[nH]c(cc4nc(cc5[nH]c(cc1n2)c(C)c5CCC(=O)O)C(CCC(=O)O)=C4C)c(C)c3C=C [protoporphyrn IX],IC50,human PGRMC2 [7],130 nM
